pIC50: −log10 of the molar value.
Target: T1, Tumor necrosis factor (Homo sapiens, UniProt P01375)
Test: Inhibition of LPS-induced TNF-alpha production in human PBMC preincubated for 30 mins followed by LPS addition measured after 5 hrs by ELISA
Method in brief: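 Donor blood diluted 1:1 in PBS; PBMCs isolated on histopaque, washed, resuspended in RPMI 1640 with 10% FBS and antibiotics, 1 x 10^6 cells/ml (viability ≥98%). Compounds at 0.03–100 μM in DMSO (final 0.5%) for 30 min at 37 °C, 5% CO2, then E. coli 0127:B8 LPS 1 µg/mL final for 5 h. Supernatant TNF-α by ELISA; % inhibition vs vehicle; IC50 mean of three independent experiments.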

T1 sequence (P01375 whole entry): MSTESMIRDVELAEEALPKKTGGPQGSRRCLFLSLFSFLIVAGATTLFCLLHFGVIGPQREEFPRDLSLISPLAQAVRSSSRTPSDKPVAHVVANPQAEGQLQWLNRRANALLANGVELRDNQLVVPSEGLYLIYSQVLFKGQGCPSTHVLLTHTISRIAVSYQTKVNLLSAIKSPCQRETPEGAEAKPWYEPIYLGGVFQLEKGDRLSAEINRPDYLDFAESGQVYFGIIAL

SMILES	pIC50
O=S(=O)(c1cnc2ccc(Cl)nn12)N1CCN(c2ccccn2)CC1	< 4.52
CCN1CCN(S(=O)(=O)c2cnc3ccc(Cl)nn23)CC1	< 4.52
COc1cccc(CNS(=O)(=O)c2cnc3ccc(-c4ccc(OC)nc4)nn23)c1	< 4.52
O=S(=O)(c1cnc2ccc(-c3cncc(C(F)(F)F)c3)nn12)N1CCN(c2ccccn2)CC1	4.96
NS(=O)(=O)c1cnc2ccc(Cl)nn12	4.55
O=S(=O)(c1cnc2ccc(-c3cncc(F)c3)nn12)N1CCN(c2ccccn2)CC1	4.55
N#CC1(c2ccccc2)CCN(S(=O)(=O)c2cnc3ccc(Cl)nn23)CC1	4.60
CCN1CCN(S(=O)(=O)c2cnc3ccc(-c4ccc(S(C)(=O)=O)cc4)nn23)CC1	4.82
COc1cccc(CNS(=O)(=O)c2cnc3ccc(-c4cccnc4)nn23)c1	6.52
O=S(=O)(c1cnc2ccc(-c3cccnc3)nn12)N1CCN(Cc2ccccc2)CC1	4.74
CS(=O)(=O)c1ccc(-c2ccc3ncc(S(=O)(=O)N4CCN(Cc5ccccc5)CC4)n3n2)cc1	4.92
O=S(=O)(NCC1CCCO1)c1cnc2ccc(-c3cncc(F)c3)nn12 (configuration not stated)	5.40
Nc1ncc(-c2ccc3ncc(S(N)(=O)=O)n3n2)cc1C(F)(F)F	5.40
COc1cccc(CNS(=O)(=O)c2cnc3ccc(Cl)nn23)c1	< 4.52
N#CC1(c2ccccc2)CCN(S(=O)(=O)c2cnc3ccc(-c4cncc(C(F)(F)F)c4)nn23)CC1	4.70
COc1ccc(-c2ccc3ncc(S(=O)(=O)N4CCN(c5ccccn5)CC4)n3n2)cn1	< 4.52
COc1cccc(CNS(=O)(=O)c2cnc3ccc(-c4cncc(C(F)(F)F)c4)nn23)c1	< 4.52
COc1ccc(-c2ccc3ncc(S(=O)(=O)NCC4CCCO4)n3n2)cc1 (configuration not stated)	5.40
CCN1CCN(S(=O)(=O)c2cnc3ccc(-c4ccc(OC)cc4)nn23)CC1	4.70
O=S(=O)(NCC1CCCO1)c1cnc2ccc(-c3cncc(C(F)(F)F)c3)nn12 (configuration not stated)	< 4.52
CCN1CCN(S(=O)(=O)c2cnc3ccc(-c4cccnc4)nn23)CC1	4.82

SMILES	pIC50
O=S(=O)(c1cnc2ccc(-c3cccnc3)nn12)N1CCN(c2ccccn2)CC1	4.96
CCN1CCN(S(=O)(=O)c2cnc3ccc(-c4cncc(C(F)(F)F)c4)nn23)CC1	5.05
O=S(=O)(c1cnc2ccc(-c3cncc(F)c3)nn12)N1CCN(Cc2ccccc2)CC1	< 4.52
COc1cccc(CNS(=O)(=O)c2cnc3ccc(-c4cncc(F)c4)nn23)c1	5.22
COc1cccc(CNS(=O)(=O)c2cnc3ccc(-c4cnc(N)c(C(F)(F)F)c4)nn23)c1	< 4.52
COc1cccc(CNS(=O)(=O)c2cnc3ccc(-c4ccc(S(C)(=O)=O)cc4)nn23)c1	4.55
CS(=O)(=O)c1ccc(-c2ccc3ncc(S(=O)(=O)N4CCC(C#N)(c5ccccc5)CC4)n3n2)cc1	5.10
O=S(=O)(c1cnc2ccc(Cl)nn12)N1CCN(Cc2ccccc2)CC1	4.52
CCN1CCN(S(=O)(=O)c2cnc3ccc(-c4ccc(OC)nc4)nn23)CC1	4.70
O=S(=O)(NCC1CCCO1)c1cnc2ccc(-c3cccnc3)nn12 (configuration not stated)	5.40
CS(=O)(=O)c1ccc(-c2ccc3ncc(S(=O)(=O)N4CCN(c5ccccn5)CC4)n3n2)cc1	4.92
COc1ccc(-c2ccc3ncc(S(=O)(=O)N4CCC(C#N)(c5ccccc5)CC4)n3n2)cc1OC	6.30
CCN1CCN(S(=O)(=O)c2cnc3ccc(-c4cncc(F)c4)nn23)CC1	< 4.52
COc1ccc(-c2ccc3ncc(S(=O)(=O)NCC4CCCO4)n3n2)cn1 (configuration not stated)	5.22
O=S(=O)(c1cnc2ccc(Cl)nn12)N1CCN(c2ccccc2)CC1	4.52
Nc1ncc(-c2ccc3ncc(S(=O)(=O)N4CCN(c5ccccn5)CC4)n3n2)cc1C(F)(F)F	4.96
O=S(=O)(NCC1CCCO1)c1cnc2ccc(Cl)nn12 (configuration not stated)	4.52
CS(=O)(=O)c1ccc(-c2ccc3ncc(S(=O)(=O)NCC4CCCO4)n3n2)cc1 (configuration not stated)	< 4.52
N#CC1(c2ccccc2)CCN(S(=O)(=O)c2cnc3ccc(-c4cncc(F)c4)nn23)CC1	< 4.52
N#CC1(c2ccccc2)CCN(S(=O)(=O)c2cnc3ccc(-c4cccnc4)nn23)CC1	5.15

Target: T1, Tumor necrosis factor
Test: Inhibition of LPS-induced TNF-alpha production in human MNC suspension after 20 hrs by radioimmunoassay

SMILES	pIC50
COc1ccc([C@@H]2CNC(=O)C2)cc1OC1CCCC1 (racemic) [Adeo]	6.70

Source: BindingDB's records for doi:10.1016/j.bmcl.2017.11.026 (Padmashri Vikhe Patil College of Arts, 2018)
